Compounds with a hit are over-represented: about 2.3% of the library has one in this group of screens.
FN deposition inh – inhibitors of fibronectin matrix deposition, primary screen, AH1F cells, Alexa488-fibronectin fluorescence, plate reader | inhibition, % at 12.6 µM | 0.086% of 350,000 active | AID 743247, 2014 | AH1F fibroblasts, overnight;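 active = mean inhibition across replicates of 30% or more, regardless of how many single replicates reach that level; inconclusive = mean under 30% yet at least half of replicates reach 30%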;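 also: positive control wells lacked labelled fibronectin entirely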
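Test system: AH1F fibroblast monolayer depositing Alexa488-labelled fibronectin into matrix. Input: 10000 cells per well. Technique: fluorescence, ex 485 nm, em 525 nm. Buffer or medium: DMEM plus 2% serum, read in PBS. Timing: 1 h cell adhesion before compound, then overnight fibronectin incubation. Compound: single dose, pinned. Read-out basis: inhibition from reduced deposited-fibronectin fluorescence.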
Env fusion inh – inhibitors of HIV-1 Env-driven cell-cell fusion, primary screen, HeLa-JRFL effector, CEM21 target cells, luciferase; inhibition, % at 12.3 µM; 1.1% of 360,000 active; AID 651610, 2012;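 active = mean replicate inhibition score of at least 50 and every replicate individually at or above 50; inconclusive = only one of the two criteria met; inactive = mean below 50 and not all replicates reaching 50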;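 also: 0% = plate neutral controls and 100% = maraviroc near 300 nM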
F508del corr – F508del CFTR correction, initial screen, CFBE line, single point; CFBE cells, YFP halide quenching; stimulated with forskolin plus potentiator P3; % fluorescence drop versus neutral controls; activity (quench increase), % at 7.58 µM; 0.36% of 350,000 active;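 active = mean added fluorescence quench of at least 8% versus neutral control, with both replicates also reaching 8%; inconclusive = only one of the mean or replicate conditions met; inactive = mean below 8% and not both replicates reaching 8%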;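 also: cells transiently co-express mutant CFTR-F508del with the halide-sensitive YFP; corrector assay measuring rescue of mutant channel to the surface after 24 h compound exposure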
PAX8 reporter – inhibitors of PAX8-driven TPO luciferase reporter, primary screen, RMG-I cells, single concentration; SteadyGlo, 24 h; inhibition, % at 12.6 µM; 1.2% of 360,000 active;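 active = mean replicate inhibition at least 60% with every replicate also reaching 60%; inconclusive = only one of the two criteria is met; inactive = mean below 60% and not all replicates reaching 60%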;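 also: luciferase light reporting Pax8 driven TPO promoter activity; plate controls were median of neutral control wells for no effect and mitoxantrone controls for full effect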
EWS-Fli block – EWS/Fli-driven NR0B1 reporter inhibitors, primary screen, A673 cells, NR0B1 luciferase, luminescence, MLPCN library; inhibition, % at 12.6 µM; 0.67% of 350,000 active; viability-normalised;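 active = mean inhibition of at least 50% after viability correction, with every replicate also passing that limit; inconclusive = mean reaches 50% but only one of two replicates passes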;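 also: firefly luciferase signal divided by Alamar Blue viability fluorescence both relative to DMSO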
PGC1a acetyl inh – inhibitors of PGC1a acetylation signal, primary screen, cell-based, U2OS, AlphaScreen, inhibitor mode. inhibition, % at 15.6 µM. AlphaScreen anti-acetyl-lysine; with virally co-expressed GCN5 acetyltransferase. 0.17% of 350,000 active;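 active = every replicate shows inhibition of at least 40%; inconclusive = mean inhibition at least 40% but some replicate below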;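 also: 0% = neutral control wells and 100% = positive control wells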
Starred values were filed as active, the others as inactive; ? = inconclusive; . = no result given; ! = not active in a repeat; [ ] = dose if it differs, or a comment.

SMILES	FN deposition inh	Env fusion inh	F508del corr	PAX8 reporter	EWS-Fli block	PGC1a acetyl inh
C=CCN1C(=O)[C@]2(O[C@H](CCn3cc(CCO)nn3)[C@@H]([Si](C)(C)c3ccc(OC)cc3)[C@@H]2C)c2cc(N3C(=O)c4cccc5cccc3c45)ccc21	.	70*[16.7 µM]	-1	97*	36	.
CCN(C1CCCCC1)S(=O)(=O)c1ccc(S(=O)(=O)N(CC(=O)Nc2ccccc2)C2CC2)cc1	.	75*	.	.	.	-8
COc1ccc(-c2ccc3c(c2)[C@@H]2[C@@H](CCN2C(=O)NC2CCCC2)[C@H](CO)N3C)cc1	0	59*[16.7 µM]	4	1	8	10
COc1ccc(CCCC(=O)NCCc2ccccc2)c(C)c1	-3	89*	-2	-13	0	.
Cc1ccc(C(=O)Nc2cccc(C(=O)O)c2)cc1	.	117*	.	.	.	.
CCC(=O)Nc1ccc2c(c1)OC[C@H](C)N(Cc1ccccc1OC)C[C@H](C)[C@@H](OC)CN(C)C2=O	-11	.	0	.	-5	-2
C[C@H]1C/C=C\C[C@@H](c2ccc3c(c2)OCO3)NC(=O)[C@H](c2ccccc2)CC(=O)N1	-12	.	.	.	.	.
CCCN(CCC)C(=O)CSc1nc2ccccc2c(=O)n1C1CCCC1	-6	65*	.	.	.	.
C[C@H]1CCCCO[C@H](CN(C)S(=O)(=O)c2cn(C)cn2)[C@@H](C)CN([C@@H](C)CO)C(=O)c2cc(NC(=O)CCC(F)(F)F)ccc2O1	.	21[16.7 µM]	-1	-13	-6	.
C[C@@H]1COCc2cn(nn2)CC[C@H](Cc2ccccc2)C(=O)N1	-3	.	.	.	.	.
S=C1NC2(CCCCCC2)NN1c1ccccc1	4	55*	-1	-4	-12	.
COC(=O)[C@]12C[C@H](CC(=O)N3CCN(C(=O)C4CC4)CC3)C(=O)N(CCC3=CCCCC3)C1=C[C@H](C(C)(C)C)O[C@@H]2C	-4	57*	1	16	9	.
C[C@@H]1CN([C@H](C)CO)C(=O)c2cccc(NC(=O)Nc3cccc4ccccc34)c2O[C@@H]1CN(C)C(=O)Nc1ccc(C(F)(F)F)cc1	.	16[16.7 µM]	1	44	-9	14
CO[C@H]1CN(C)C(=O)c2ccc(NS(=O)(=O)c3ccccc3)cc2OC[C@@H](C)N(C)C[C@@H]1C	-8	.	-1	.	8	2
COc1ccc([C@@H]2CC=CC[C@@H](C)Oc3ccccc3C(=O)N(C)[C@@H](C)C(=O)N2)c(OC)c1 (mixture of isomers)	-1	.	.	.	.	.
COC(=O)Nc1ccc(S(=O)(=O)N2CCCc3ccccc32)cc1	15*	59*	.	.	.	.
O=C1C=C(c2ccccc2)C[C@H](c2cccs2)[C@H]1n1nnc([N+](=O)[O-])n1	-9	.	.	76*	.	.
CCCCn1c2ccccc2c2nnc(SCC(=O)NC3=NN=C(c4ccccc4)CS3)nc21	-13	15	4	77*	18	.
C[C@@H]1CN([C@@H](C)CO)S(=O)(=O)c2ccc(-c3ccc(C#N)cc3)cc2O[C@@H]1CN(C)Cc1cccc(F)c1	.	17[16.7 µM]	1	63*	-11	19
COCC(=O)N1C[C@@H](C)[C@@H](OC)CN(C)C(=O)c2cc(NC(=O)c3ccc(OC)cc3)ccc2OC[C@@H]1C	-5	17[16.7 µM]	0	6	-9	-18
CCC(=O)N1C[C@@H](C)[C@@H](OC)CN(C)C(=O)c2ccc(NC(=O)c3cnccn3)cc2OC[C@@H]1C	1	.	-1	-10	-3	-6
Cc1ccc(C)c(S(=O)(=O)N2CCCCC2CCNC(=O)C(=O)NC2CCCC2)c1 (stereo unspecified)	0	2	3	16	5	1
CCCC#Cc1cnc2c(c1)C(=O)N([C@H](C)CO)C[C@H](C)[C@@H](CN(C)C(=O)Nc1ccc(OC)cc1)O2	-6	7[16.7 µM]	0	.	-4	7
Cc1nn(C)cc1NC(=O)C[C@@H]1CC[C@H]2[C@@H](COc3ccc(NC(=O)C4CCC4)cc3C(=O)N2C)O1	-12	10[16.7 µM]	4	-3	-1	8
COc1ccc(S(=O)(=O)N2CCOCC2)cc1NC(=O)CCCOc1ccc(Cl)cc1C	-4	36	2	11	6	6
SMILES	FN deposition inh	Env fusion inh	F508del corr	PAX8 reporter	EWS-Fli block	PGC1a acetyl inh
O=C(COC(=O)c1c2c(nc3ccccc13)/C(=C\c1cccs1)CCC2)Nc1ccccc1	17	.	-1	86*	-16	.
CCn1c(C(=O)N2CCCC(C(=O)NCCc3ccc(C)cc3)C2)cc2sccc21 (stereo unspecified)	.	.	.	.	.	-20
O=P(c1ccccc1)(c1ccccc1)C(c1ccccn1)P(=O)(c1ccccc1)c1ccccc1	5	66*	0	-13	8	-10
O=c1c(Cl)c(Cl)cnn1Cc1nnc(-c2ccccc2Br)o1	39*	-347	-7	98*	46	.
COC(=O)Nc1ccc(S(=O)(=O)N2CCCc3cccc(O)c32)cc1	13	-56	5	24	42	0
COc1ccc(C(=O)OCC(=O)c2c[nH]c3ccccc23)c(OC)c1	9	-24	2	-89	-59	-3
CC(=O)NC(CC(=O)OCC(=O)c1c(N)n(C)c(=O)n(C)c1=O)c1ccccc1 (stereo unspecified)	-7	13	0	8	2	5
Cc1cccc(NC(=S)NNc2ncc(C(F)(F)F)cc2Cl)c1	-13	.	.	-8	.	.
NC(CCc1ccccc1)c1csc(NC(=O)Nc2ccccc2Oc2ccccc2)n1 (stereo unspecified)	-13	90*	4	16	31	-22
